From ChEMBL document CHEMBL1817603, “Antibacterial polyketides from the jellyfish-derived fungus Paecilomyces variotii” (2011)
In brackets after ≈: the same amount, converted by molar mass.

Key:
Format in all cases: functional
[1] = test system: Vibrio parahaemolyticus; test: Antimicrobial activity against multidrug-resistant Vibrio parahaemolyticus 7001 after 24 hrs by microtiter plate based MIC assay; settings: Vibrio parahaemolyticus, 7001, 24 h
How it was run: (§1)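 Broth microdilution MIC in LB broth. Compounds were twofold serially diluted in 0.5% MeOH, and reference antibiotics were diluted from 40 to 0.31 μg/mL per well. The bacterial inoculum was adjusted by turbidity at 600 nm to a 0.5 McFarland standard. Test solution was added at one part to nine parts culture, then incubated at 36 °C for 24 h. The assay was run in triplicate, with vehicle-matched blank growth controls.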

[2] = test system: Staphylococcus aureus; test: Antimicrobial activity against Staphylococcus aureus SG 511 after 24 hrs by microtiter plate based MIC assay; settings: SG 511, 24 h; how it was run: as §1
[3] = test system: Staphylococcus aureus; test: Antimicrobial activity against methicillin-resistant Staphylococcus aureus 3089 after 24 hrs by microtiter plate based MIC assay; settings: Staphylococcus aureus, 3089, 24 h; how it was run: as §1

Structure (SMILES) | MIC [1] | MIC [2] | MIC [3]
C[C@H]1COc2c(N3CCN(C)CC3)c(F)cc3c(=O)c(C(=O)O)cn1c23.C[C@H]1COc2c(N3CCN(C)CC3)c(F)cc3c(=O)c(C(=O)O)cn1c23.O [LEVOFLOXACIN] | 0.156 µg/mL |  | 
CCCCCCCC[C@@H]1OC(=O)c2c(O)cccc21 [PAECILOCIN A] | > 40 µg/mL | > 40 µg/mL | > 40 µg/mL
CCCCCCCC[C@]1(OC)O[C@H](OC)c2c(O)cccc21 [PAECILOCIN B] | > 40 µg/mL | 5 µg/mL (≈ 16.2 µM) | 20 µg/mL (≈ 64.8 µM)
CCCCCCCC[C@]1(OC)O[C@@H](OC)c2c(O)cccc21 [PAECILOCIN C] | > 40 µg/mL | 20 µg/mL (≈ 64.8 µM) | 40 µg/mL (≈ 130 µM)
CN(C)[C@@H]1C(O)=C(C(N)=O)C(=O)[C@@]2(O)C(O)=C3C(=O)c4c(O)cccc4[C@@](C)(O)[C@H]3C[C@@H]12 [TETRACYCLINE] |  | 1.25 µg/mL (≈ 2.81 µM) | 
CN[C@H](CC(C)C)C(=O)N[C@H]1C(=O)N[C@@H](CC(N)=O)C(=O)N[C@H]2C(=O)N[C@H]3C(=O)N[C@H](C(=O)N[C@H](C(=O)O)c4cc(O)cc(O)c4-c4cc3ccc4O)[C@H](O)c3ccc(c(Cl)c3)Oc3cc2cc(c3O[C@@H]2O[C@H](CO)[C@@H](O)[C@H](O)[C@H]2O[C@H]2C[C@](C)(N)[C@H](O)[C@H](C)O2)Oc2ccc(cc2Cl)[C@H]1O [VANCOMYCIN] |  |  | 0.625 µg/mL (≈ 0.431 µM)
